Test results published in ChEMBL document CHEMBL1128383, “Potent, orally active, competitive N-methyl-D-aspartate (NMDA) receptor antagonists are substrates for a neutral amino acid uptake system in Chinese hamster ovary cells” (J Med Chem, 1995).
pIC50: −log10 of the molar value.

What was measured:
Glutamate NMDA receptor [1] = test: (§1) Inhibition of NMDA receptor binding affinity in rat brain synaptosomal membrane using [3H]glutamate as radioligand; assay type: cell membranes
How it was run: (§2)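 Displacement of radioligand ([3H]glutamate, [3H]glycine or [3H]CGP 39653) from rat cortex synaptosomal membranes. IC50 values are means of at least two experiments, each run in triplicate.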

Glutamate NMDA receptor [2] = test: (§3) Inhibition of receptor binding affinity in rat brain synaptosomal membrane was determined by [3H]-CGP- 39653 as radioligand; assay type: cell membranes; how it was run: as §2
[3] = target: T1, Glutamate NMDA receptor (Rattus norvegicus) (UniProt P35439+Q00959+Q00960+Q00961+Q62645+Q8VHN2+Q9R1M7); test: (§4) Inhibition of NMDA receptor binding affinity in rat brain synaptosomal membrane by using [3H]glycine as radioligand; assay type: cell membranes; details: concentration not given here; how it was run: as §2
[4] = target: T1, Glutamate NMDA receptor (Rattus norvegicus); test: Inhibition of NMDA receptor binding in rat brain synaptosomal membrane using [3H]glutamate as radioligand; assay type: cell membranes; details: concentration not given here; how it was run: as §2
[5] = target: T1, Glutamate NMDA receptor (Rattus norvegicus); test: as §3; assay type: cell membranes; details: concentration not given here; how it was run: as §2
Mus musculus [6] = test: Maximal electroshock results in mice by iv administration of 3 mg/kg expressed as 50% effective dose; assay type: functional
Mus musculus [7] = species on record: Mus musculus; test: Potent oral activity in MES mice.; assay type: functional
Glutamate NMDA receptor [8] = test: Inhibition of receptor binding affinity in […] measured using LDH release
How it was run: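 Neuronal cell-culture excitotoxicity assay. Cell death is induced by a 5 min application of 100 μM NMDA and read out as lactate dehydrogenase release. The value is the compound concentration needed to prevent cell death.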

Glutamate NMDA receptor [9] = test: (§5) Inhibition of NMDA receptor binding affinity in rat brain synaptosomal membrane using [3H]glycine as radioligand; assay type: cell membranes; how it was run: as §2
[10] = Therapeutic index(TI) expressed as ratio of ataxia ED50 to the MES ED50 was determined; details: read-out: TI
Glutamate NMDA receptor [11] = test: as §4; assay type: cell membranes
How it was run: (§6)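 Displacement of the named radioligand from rat cortex synaptosomal membranes, following previously reported procedures. IC50 values are means of at least two experiments, each run in triplicate.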

Glutamate NMDA receptor [12] = test: Inhibition of NMDA receptor binding affinity in rat brain synaptosomal membrane was determined by [3H]-CGP- 39653 as radioligand; assay type: cell membranes; how it was run: as §6
Mus musculus [13] = test: Maximal electroshock (MES) results in mice by iv administration of 10 mg/kg expressed as number of animals ataxia by total 5 animals tested after 15 min was reported; assay type: functional
How it was run: (§7)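 Adult male CF-1 mice (18–24 g) dosed iv, mg/kg. At 15 min, 1 h and 2 h after dosing, a 60 Hz sinusoidal current (50 mA base to peak, 0.2 s) is applied through corneal electrodes smeared with electrolyte jelly. Protection means no tonic hindlimb extension. Ataxia is scored by inverted screen. Data are expressed as animals affected per animals tested, 5 per group.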

Mus musculus [14] = test: Maximal electroshock (MES) results in mice by iv administration of 10 mg/kg expressed as number of animals ataxia by total 5 animals tested after 1 hr was reported; assay type: functional; how it was run: as §7
Mus musculus [15] = test: Maximal electroshock (MES) results in mice by iv administration of 10 mg/kg expressed as number of animals ataxia by total 5 animals tested after 2 hr was reported; assay type: functional; how it was run: as §7
Mus musculus [16] = test: Maximal electroshock (MES) results in mice by iv administration of 10 mg/kg expressed as number of animals protected by total 5 animals tested after 15 min was reported; assay type: functional; how it was run: as §7
Mus musculus [17] = test: Maximal electroshock (MES) results in mice by iv administration of 10 mg/kg expressed as number of animals protected by total 5 animals tested after 1 hr was reported; assay type: functional; how it was run: as §7
Mus musculus [18] = test: Maximal electroshock (MES) results in mice by iv administration of 10 mg/kg expressed as number of animals protected by total 5 animals tested after 2 hr was reported; assay type: functional; how it was run: as §7
[19] = target: T1, Glutamate NMDA receptor (Rattus norvegicus); test: as §1; assay type: cell membranes; details: concentration not given here; how it was run: as §2
[20] = target: T1, Glutamate NMDA receptor (Rattus norvegicus); test: as §5; assay type: cell membranes; details: concentration not given here; how it was run: as §2

## N[C@H](Cc1cc(CP(=O)(O)O)cc(-c2ccc3ccccc3c2)c1)C(=O)O
Glutamate NMDA receptor [1]
  pIC50: 6.19
Glutamate NMDA receptor [2]
  pIC50: 6.23

## O=P(O)(O)Cc1cc(CP(=O)(O)O)cc(-c2ccccc2)c1
[3]
  inhibition: 100%
[4]
  inhibition: 80%
[5]
  inhibition: 86%

## N[C@@H](Cc1cc(CP(=O)(O)O)cc(-c2cccc3ccccc23)c1)C(=O)O
Mus musculus [6]
  ED50: 0.53 mg/kg
Mus musculus [7]
  ED50: 5 mg/kg
Glutamate NMDA receptor [8]
  pIC50: 7.30
Glutamate NMDA receptor [1]
  pIC50: 7.82
Glutamate NMDA receptor [9]
  pIC50: 4.18
Glutamate NMDA receptor [2]
  pIC50: 8.22
[10]
  selectivity ratio: 2.28

## O=C(O)C1CN(CCCP(=O)(O)O)CCN1 (stereo not drawn)
Glutamate NMDA receptor [11]
  pIC50: < 3.70
Glutamate NMDA receptor [1]
  pIC50: 6.08
[10]
  selectivity ratio: 2.21
Glutamate NMDA receptor [12]
  pIC50: 6.83

## N[C@H](Cc1cc(CP(=O)(O)O)cc(-c2ccccc2)c1)C(=O)O
Mus musculus [13]
  Ataxia: 0
Mus musculus [14]
  Ataxia: 0
Mus musculus [15]
  Ataxia: 0
Mus musculus [16]
  Protected: 0
Mus musculus [17]
  Protected: 0
Mus musculus [18]
  Protected: 0
Glutamate NMDA receptor [1]
  pIC50: 4.87
Glutamate NMDA receptor [9]
  pIC50: < 3.70
Glutamate NMDA receptor [2]
  pIC50: 5.28

## N[C@@H](Cc1cccc(-c2ccccc2)c1)C(=O)O
[19]
  inhibition: 58%
[20]
  inhibition: 52%
[5]
  inhibition: 52%
